# Only some compounds are listed: those with a hit (about 1.3% of all), similar ones and a draw of the others.
# CRFR2-BP ag = agonists of CRF-BP/CRF-R2 complex, primary screen, cell-based, HEK293, calcium dye fluorescence, uHTS; CRF-binding protein / CRF receptor 2 complex (human); calcium dye fluorescence (FLIPR); percent of saturating CRF peptide response; activation, % at 13.2 µM; 350,000 compounds, 0.46% hits;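 active means activation of at least 50%, plus an integration ratio under a set limit after plate pattern correction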;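 further: plate controls were neutral control wells without compound for no effect and CRF at EC100 for full effect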
# DDE Tn6 FP inh = inhibitors of Tn6 peptide binding to fibrin DD(E), primary screen, biochemical, fluorescence polarization, human fibrin, Tn6 probe; Fibrinogen beta chain (Homo sapiens), P02675; Fibrin DD(E) TRITC-Tn6 fluorescence polarization displacement; inhibition, % at 8.3 µM; 370,000 compounds, 0.21% hits; AID 720509, 2013;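 active means inhibition above a per-campaign cutoff: mean of compounds within control limits plus 3 SD, cut at about 15% in these data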;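 further: 0% = median of all compound wells on the plate and 100% = blocking peptide control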
# Target sequence (P02675 whole entry, looked up): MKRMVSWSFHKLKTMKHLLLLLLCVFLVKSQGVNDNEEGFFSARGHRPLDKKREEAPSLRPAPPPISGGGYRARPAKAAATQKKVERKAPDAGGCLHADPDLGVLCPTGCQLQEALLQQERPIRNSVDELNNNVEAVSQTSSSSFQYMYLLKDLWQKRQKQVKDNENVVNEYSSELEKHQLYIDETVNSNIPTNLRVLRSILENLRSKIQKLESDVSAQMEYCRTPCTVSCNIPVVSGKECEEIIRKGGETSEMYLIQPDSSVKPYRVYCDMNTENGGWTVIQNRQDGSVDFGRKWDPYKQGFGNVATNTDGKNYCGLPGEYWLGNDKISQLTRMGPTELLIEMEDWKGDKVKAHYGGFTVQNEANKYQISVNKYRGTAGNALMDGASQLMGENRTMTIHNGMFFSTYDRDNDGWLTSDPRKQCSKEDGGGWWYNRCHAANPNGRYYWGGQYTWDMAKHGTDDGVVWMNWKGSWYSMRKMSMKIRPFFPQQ
# Tn7 DDE FP = inhibitors of Tn7 peptide binding to fibrin DD(E), primary screen, biochemical, fluorescence polarization, human fibrin, Tn7 probe | Fibrinogen beta chain (Homo sapiens), P02675 | inhibition, % at 8.3 µM | FP displacement of FITC-Tn7 peptide from fibrin DD(E); 0% = median of compound wells per plate | 370,000 compounds, 0.13% hits | AID 720508, 2013;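 active means inhibition above the mean of compounds falling within the control limits plus 3 SD of them, cut at about 14% in these data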;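 further: 0% = plate median of compound wells and 100% = 10 µM Aha-Tn7 peptide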
#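 System: human fibrin DD(E); quantity: Fibrin-DD(E) at 2 µM final; also added: fluorescent Tn7 probe at 0.1 µM; compound dosing: single nominal test concentration of 8.3 µM per compound; schedule: 10 min preincubation, 3 h with tracer, room temperature; detection: fluorescence polarization of the labelled Tn7 tracer; repeats: one replicate per compound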
# CRFBP-R2 block = antagonists of CRF-BP/CRF-R2 complex, primary screen, cell-based, HEK293, calcium dye fluorescence, uHTS; AID 588475, 2011; inhibition, % at 11.8 µM; CRF-induced calcium fluorescence; 350,000 compounds, 0.59% hits;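 active means inhibition of the ligand-induced calcium signal above about 50% at the single tested concentration, limit read from the data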
# An asterisk follows results filed as active; . = not tested or not shown; + = active, no number.
SMILES,CRFR2-BP ag,DDE Tn6 FP inh,Tn7 DDE FP,CRFBP-R2 block
COc1ccc2[nH]c3c(c2c1)CCN1C(=O)C(CC(=O)NCCc2ccccn2)C[C@H](C(=O)N(C(C)C)C(C)C)[C@@]31C (stereo not given in full),-4,1,3,70*
Cc1cc(SCC(=O)c2ccc(Cl)cc2)nc(=O)[nH]1,1,-1,4,81*
Cc1cccc(N2C(N)=NC(N)=NC23CCCCC3)c1,3,4,6,52*
CCNc1c2c3c(cccc3n(C)c1=O)C(=O)c1ccccc1-2,179*,.,.,-158
CC(C)CSC1=NSC2=NC(=O)/C(=C\c3cccs3)C(=N)N12,70*,0,-5,75*
COC(=O)C1CN(CCc2ccccc2)CCS(=O)(=O)N1Cc1ccc(Cl)cc1 (stereo not given),.,-6,4,.
CC(=O)Nc1cccc2c1C(=O)N(c1cccc(C)c1)C2=O,0,15,-6,-12
N/C(Cc1ccc([N+](=O)[O-])cc1)=N\OC(=O)c1ccc(Br)cc1,-2,-1,-1,62*
CCOc1ccc(-n2c(SCC(=O)Nc3ccc(S(=O)(=O)Nc4nccs4)cc3)nnc2-c2ccccc2)cc1,.,6,3,.
CCOC(=O)N1CCN(C(=O)c2c[nH]c3ccc(S(=O)(=O)N(C)c4cccc(C)c4)cc3c2=O)CC1,82*,4,7,-62
COc1cc(/C=C2/SC(=S)N(Cc3ccccc3)C2=O)cc(Cl)c1O,171*,5,5,-134
COC(=O)[C@]12C[C@H](CC(=O)N3CCN(C(=O)c4ccco4)CC3)C(=O)N(Cc3ccco3)C1=C[C@H](COCc1ccccc1)O[C@@H]2C,.,0,-3,.
O=C(Cc1ccccc1)NNC(=O)Cc1ccccc1,1,0,6,-1
CCCc1c(C)nn(C(=O)/C(C#N)=N/Nc2ccccc2[N+](=O)[O-])c1C,1,-1,4,-2
CCc1nc2c(c(=O)c3ccccc3n2C)c(=O)n1C1CCCCCC1,226*,-1,-1,-175
COc1ccc(C(c2nnnn2Cc2ccccc2)N2CCN(c3ccccc3)CC2)cc1 (stereo not given),-1,0,1,57*
CC(=NO)c1ccc2c(c1)Cc1cc([N+](=O)[O-])ccc1-2,-2,-1,3,43
Cc1cccc(OCC(=O)NC(=S)NNC(=O)c2ccncc2)c1,-2,4,-2,-17
O=C(c1ccccc1)c1ccccc1N1C(=O)C=CC1=O,0,1,3,5
O=C(NC1CCCCN(Cc2ccc(Cl)cc2)C1=O)c1cccc2nsnc12 (stereo not given),.,-3,-2,.
Cc1ccc(C(=O)NCCNC(=O)c2ccc(F)cc2)cn1,80*,1,-6,-53
Cc1ccc(-n2nc(C)c3c2OC(N)=C(C#N)C3c2ccc(F)cc2)cc1 (stereo not given),0,-2,3,4
O=C1C2C3C=CC(C3)C2C(=O)N1c1cccc(N2C(=O)C3C4C=CC(C4)C3C2=O)n1 (stereo not given),73*,-4,1,-91
COc1cccc(C(=O)n2ccc3ccc(-c4ccc5ccn(Cc6ccc(C#N)cc6)c5c4)cc32)c1,.,-5,4,.
O=C(CSc1nnc(-c2ccccc2)n1Cc1ccco1)Nc1ccc(OCc2ccccc2)cc1,.,-9,-7,.
SMILES,CRFR2-BP ag,DDE Tn6 FP inh,Tn7 DDE FP,CRFBP-R2 block
CCC(C)[C@H](NC(=O)[C@@H]1Cc2ccccc2CN1C(=O)OC(C)(C)C)C(=O)NCC1CCC(C(=O)O)CC1 (stereo not given in full),-3,7,-4,81*
O=C1C(=Cc2cccs2)C(=O)c2ccccc21,0,0,-6,55*
CCn1nc(C)c(NC(=O)/C=C/c2ccc(OC)c(COc3ccc(Cl)cc3Br)c2)c1C,1,1,2,4
C=C(C)C1CC=C(C)/C(=N/NC(=O)c2ccc(NC(=O)CC)cc2)C1 (stereo not given),-2,-1,6,-6
CCCCCCc1cc2cc(C(=O)Nc3cccc(OC)c3)c(=O)oc2cc1O,57*,3,-4,-12
CCNC(=O)OCCN1C(=O)CCC12CCC(c1ccc(Cl)cc1)CC2 (stereo not given),.,-3,3,.
Cc1ccc(NC(=O)c2ccccc2NS(=O)(=O)c2ccc(F)cc2)cc1S(=O)(=O)N1CCCCC1,46,1,-7,98*
O=C(O)C1=CCNCC1,0,-2,-4,2
COC1C(CO)OC(n2c3c(Cl)cccc3c3c4c(c5c6cccc(Cl)c6[nH]c5c32)C(=O)NC4=O)C(O)C1O (stereo not given),67*,5,-3,-75
N#Cc1c(N)n(-c2cccc(C(=O)O)c2)c2nc3ccccc3nc12,1,7,1,57*
O=C(CCCCCN1C(=O)c2ccccc2C1=O)Nc1ccccc1,-1,-2,2,12
COc1ccccc1C(=O)NCCC(=O)N1CCCCC1,-1,-1,1,11
C/C(=N\NC(=O)c1cc(Cl)ccc1O)c1ccc(Br)s1,31,6,-2,52*
COc1ccc(N2C(=O)CC(c3ccc([N+](=O)[O-])cc3)C2=O)cc1 (stereo not given),2,6,-2,63*
Cn1c(=O)c(NCCc2ccccc2)c2c3c(cccc31)C(=O)c1ccccc1-2,273,+,-1,-206
Cc1cc2oc(=O)cc(CN3CCN(Cc4ccccc4)CC3)c2cc1O,-2,1,-2,6
CCOC(=O)C1=C(C)N=C2SCCC(=O)N2[C@@H]1/C=C/c1ccccc1,-2,-2,9,3
Cc1ccc(C(=O)NCCCNC(=O)c2ccccc2F)cn1,0,3,-6,9
COc1ccc(-c2c(C)nn3c(N4CCOCC4)cc(C)nc23)cc1OC,-1,0,-10,13
COc1ccc(N(CC(=O)N/N=C/c2ccc3c(c2)OCO3)S(=O)(=O)c2ccc(NC(C)=O)cc2)cc1,1,-7,1,54*
CCN(CC)CCOC(=O)C(Cc1ccco1)Cc1cccc2ccccc12 (stereo not given),-1,-10,-13,52*
Cc1ccc(S(=O)(=O)N2CCC(=O)N(C(COCc3ccc(Cl)c(Cl)c3)Cc3ccccc3)CC2)cc1 (stereo not given),71*,.,.,-37
CCOC(=O)N1CCN(CC(O)c2ccc3cc[nH]c3c2)CC1 (stereo not given),58*,2,-3,-38
O=C(NNC(=S)NC(=O)c1sc2ccccc2c1Cl)c1ccc(Cl)cc1,210*,-5,5,-222
O=C(CN1CCN(Cc2ccccc2)CC1)N/N=C\c1c2ccccc2cc2ccccc12,.,-1,-3,.
O=C1/C(=C\c2ccc(O)cc2)SC(=S)N1Cc1ccccc1,15,-8,-11,-22

# Source: PubChem
